Measured values as given in ChEMBL document CHEMBL4000255, “Discovery and Assessment of Atropisomers of (±)-Lesinurad” (ACS Med Chem Lett, 2017).
Values joined by “and” are separate entries in the source; they are usually repeats but may differ in a detail not shown here. Equal entries are not always repeated.

Tests used:
CYP2C9 [1] = biological target: T1, CYP2C9 (Homo sapiens, UniProt P11712); assay: Drug metabolism in human liver microsomes assessed as CYP2C9-mediated metabolism by measuring parent compound remaining at 10 pmol/ml after 60 mins in absence of NADPH by LC-MS/MS analysis; format: ADME; settings: read-out: Stability
CYP2C9 [2] = biological target: T1, CYP2C9; assay: Drug metabolism in human liver microsomes assessed as CYP2C9-mediated metabolism by measuring parent compound remaining at 10 pmol/ml after 60 mins in presence of NADPH by LC-MS/MS analysis; format: ADME; settings: read-out: Stability
Cytochrome P450 2C9 [3] = biological target: T2, Cytochrome P450 2C9 (Homo sapiens, UniProt P11712); assay: Drug metabolism in human liver microsomes assessed as CYP2C9-mediated metabolism by measuring compound intrinsic clearance at 10 pmol/ml preincubated for 10 mins followed by NADPH addition measured after 10 mins by LC-MS/MS analysis; format: ADME
CYP2C9 [4] = biological target: T1, CYP2C9; assay: Drug metabolism in human liver microsomes assessed as CYP2C9-mediated metabolism by measuring compound half life at 10 pmol/ml preincubated for 10 mins followed by NADPH addition measured after 10 mins by LC-MS/MS analysis; format: ADME
[5] = Drug recovery in cynomolgus monkey urine at 2 mg/kg, iv administered as single bolus dose measured at 24 hrs post dose by LC-MS/MS analysis; format: ADME, organism-based, Macaca fascicularis; settings: read-out: Drug recovery
Summary of the method: (§1)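 Male cynomolgus monkeys received a single 2 mg/kg IV or 10 mg/kg PO dose. Plasma and urine were collected over time periods, and the two atropisomers were quantified separately. Urine values are the mean concentration over 0-24 h. Data are mean±SD, n=3.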

[6] = Stability of the compound in solid state assessed as compound purity after 80 days; format: physicochemical; settings: 1920 h
Plasma [7] = assay: Drug metabolism in Sprague-Dawley rat plasma assessed as (+)-Lesinurad formation at 10 mg/kg, po administered as single dose via gavage by LC-MS/MS analysis; format: ADME, organism-based; settings: in vivo
Cynomolgus monkey [8] = assay: (§2) AUC (0 to infinity) in cynomolgus monkey at 2 mg/kg, iv administered as single bolus dose by LC-MS/MS analysis; format: ADME, organism-based, Macaca fascicularis; set-up: dose 2 mg/kg, time infinity, route intravenous; settings: in vivo
[9] = as §2; format: ADME, organism-based, Macaca fascicularis; set-up: dose 2 mg/kg, time infinity, route intravenous; settings: in vivo
[10] = Apparent permeability from basolateral to apical side in MDCK cells expressing MDR1; format: ADME, cell-based, Canis lupus familiaris; settings: dog
Cytochrome P450 3A4 = Cytochrome P450 3A4 (Homo sapiens, UniProt P08684); assay: Inhibition of CYP3A4 (unknown origin); format: ADME
[11] = Stability of the compound in DMSO at 80 degC for 4 days; format: physicochemical; settings: 96 h
Cytochrome P450 2C9 [12] = biological target: T2, Cytochrome P450 2C9; assay: Drug metabolism in human liver microsomes assessed as CYP2C9-mediated metabolism by measuring compound intrinsic clearance at 250 pmol/ml preincubated for 10 mins followed by NADPH addition measured after 10 mins by LC-MS/MS analysis; format: ADME
[13] = Stability of the compound in ethanol at 37 degC for 4 days; format: physicochemical; settings: 96 h
[14] = Drug recovery in cynomolgus monkey urine at 10 mg/kg, po administered as single dose via gavage measured at 24 hrs post dose by LC-MS/MS analysis; format: ADME, organism-based, Macaca fascicularis; settings: read-out: Drug recovery; summary of the method: as §1
[15] = Stability of the compound in solid state assessed as racemization after 80 days; format: physicochemical; settings: 1920 h
CYP2C9 [16] = biological target: T1, CYP2C9; assay: (§3) Drug metabolism in human liver microsomes assessed as CYP2C9-mediated metabolism by measuring parent compound remaining at 250 pmol/ml after 60 mins in presence of NADPH by LC-MS/MS analysis; format: ADME; settings: liver microsomes, read-out: Stability
Cytochrome P450 2C9 [17] = biological target: T2, Cytochrome P450 2C9; assay: as §3; format: ADME; settings: microsomes, 1 h
[18] = biological target: Voltage-gated inwardly rectifying potassium channel KCNH2 (Homo sapiens, UniProt Q12809); assay: Inhibition of human ERG
[19] = Drug metabolism in cynomolgus monkey assessed as (-)-Lesinurad level in urine at 10 mg/kg, po administered as single dose via gavage measured at 24 hrs post dose by LC-MS/MS analysis; format: ADME, organism-based, Macaca fascicularis; settings: in vivo, read-out: Drug metabolism; summary of the method: as §1
Cynomolgus monkey [20] = assay: AUC (0 to infinity) in cynomolgus monkey at 10 mg/kg, po administered as single dose via gavage by LC-MS/MS analysis; format: ADME, organism-based, Macaca fascicularis; set-up: dose 10 mg/kg, route oral, time infinity; settings: in vivo
[21] = Drug metabolism in cynomolgus monkey assessed as (-)-Lesinurad level in urine at 2 mg/kg, iv administered as single bolus dose measured at 24 hrs post dose by LC-MS/MS analysis; format: ADME, organism-based, Macaca fascicularis; settings: in vivo; summary of the method: as §1
Plasma [22] = assay: Drug metabolism in Sprague-Dawley rat plasma assessed as (-)-Lesinurad formation at 2 mg/kg, iv administered as single bolus dose by LC-MS/MS analysis; format: ADME, organism-based; settings: in vivo
[23] = Drug metabolism in cynomolgus monkey assessed as (+)-Lesinurad level in urine at 2 mg/kg, iv administered as single bolus dose measured at 24 hrs post dose by LC-MS/MS analysis; format: ADME, organism-based, Macaca fascicularis; settings: in vivo, read-out: Drug metabolism; summary of the method: as §1
CYP2C9 [24] = biological target: T1, CYP2C9; assay: (§4) Drug metabolism in human liver microsomes assessed as CYP2C9-mediated metabolism by measuring parent compound remaining at 250 pmol/ml after 60 mins in absence of NADPH by LC-MS/MS analysis; format: ADME; settings: liver microsomes, read-out: Stability
Cytochrome P450 2C9 [25] = biological target: T2, Cytochrome P450 2C9; assay: as §4; format: ADME; settings: microsomes, 1 h
[26] = Drug metabolism in cynomolgus monkey assessed as (+)-Lesinurad level in urine at 10 mg/kg, po administered as single dose via gavage measured at 24 hrs post dose by LC-MS/MS analysis; format: ADME, organism-based, Macaca fascicularis; settings: in vivo, read-out: Drug metabolism; summary of the method: as §1
Plasma [27] = assay: Stability in human plasma at 37 degC up to 2 hrs; format: ADME, cell-free
CYP2C9 [28] = biological target: T1, CYP2C9; assay: (§5) Drug metabolism in human liver microsomes assessed as CYP2C9-mediated metabolism by measuring compound half life at 250 pmol/ml preincubated for 10 mins followed by NADPH addition measured after 10 mins by LC-MS/MS analysis; format: ADME; settings: liver microsomes
Cytochrome P450 2C9 [29] = biological target: T2, Cytochrome P450 2C9; assay: as §5; format: ADME; settings: microsomes, 10 min
Plasma [30] = assay: Drug metabolism in Sprague-Dawley rat plasma assessed as (+)-Lesinurad formation at 2 mg/kg, iv administered as single bolus dose by LC-MS/MS analysis; format: ADME, organism-based; settings: in vivo
Cytochrome P450 2C19 = Cytochrome P450 2C19 (Homo sapiens, UniProt P33261); assay: Inhibition of CYP2C19 (unknown origin); format: ADME
[31] = Drug level in cynomolgus monkey urine at 2 mg/kg, iv administered as single bolus dose measured at 24 hrs post dose by LC-MS/MS analysis; format: ADME, organism-based, Macaca fascicularis; settings: read-out: Drug uptake; summary of the method: as §1
Plasma [32] = assay: Drug metabolism in Sprague-Dawley rat plasma assessed as (-)-Lesinurad formation at 10 mg/kg, po administered as single dose via gavage by LC-MS/MS analysis; format: ADME, organism-based; settings: in vivo
[33] = Drug level in cynomolgus monkey urine at 10 mg/kg, po administered as single dose via gavage measured at 24 hrs post dose by LC-MS/MS analysis; format: ADME, organism-based, Macaca fascicularis; settings: in vivo, read-out: Drug uptake; summary of the method: as §1
Plasma [34] = assay: Stability in Sprague-Dawley rat plasma at 37 degC up to 2 hrs; format: ADME, cell-free
Cytochrome P450 1A2 = biological target: T3, Cytochrome P450 1A2 (Homo sapiens, UniProt P05177); assay: Inhibition of CYP1A2 (unknown origin); format: ADME
T3 sequence (P05177 whole entry): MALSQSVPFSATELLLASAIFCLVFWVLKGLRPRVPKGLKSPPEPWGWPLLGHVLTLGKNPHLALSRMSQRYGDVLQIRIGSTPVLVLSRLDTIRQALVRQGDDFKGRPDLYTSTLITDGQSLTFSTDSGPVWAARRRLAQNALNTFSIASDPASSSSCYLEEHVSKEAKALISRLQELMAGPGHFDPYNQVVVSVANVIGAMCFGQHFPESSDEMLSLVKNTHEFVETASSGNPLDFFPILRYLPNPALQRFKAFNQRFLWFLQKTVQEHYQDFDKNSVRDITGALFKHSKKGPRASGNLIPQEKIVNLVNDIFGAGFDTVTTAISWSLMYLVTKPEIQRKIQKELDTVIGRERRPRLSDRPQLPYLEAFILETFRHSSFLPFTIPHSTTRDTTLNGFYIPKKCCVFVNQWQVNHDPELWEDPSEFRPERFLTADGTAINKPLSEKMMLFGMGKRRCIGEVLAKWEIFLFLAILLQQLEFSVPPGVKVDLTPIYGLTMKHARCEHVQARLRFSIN

Cytochrome P450 2D6 = Cytochrome P450 2D6 (Homo sapiens, UniProt P10635); assay: Inhibition of CYP2D6 (unknown origin); format: ADME
[35] = Apparent plasma clearance in cynomolgus monkey at 2 mg/kg, iv administered as single bolus dose by LC-MS/MS analysis; format: ADME, organism-based, Macaca fascicularis; settings: read-out: CL(app); summary of the method: as §1
[36] = Apparent permeability from apical to basolateral side in MDCK cells expressing MDR1; format: ADME, cell-based, Canis lupus familiaris; settings: dog
Cytochrome P450 2C9 [37] = biological target: T2, Cytochrome P450 2C9; assay: Inhibition of CYP2C9 (unknown origin); format: ADME
Cytochrome P450 2C9 [38] = biological target: T2, Cytochrome P450 2C9; assay: Drug metabolism in human liver microsomes assessed as CYP2C9-mediated mono-oxidative metabolite formation at 250 pmol/ml preincubated for 10 mins followed by NADPH addition measured after 10 mins by LC-MS/MS analysis; format: ADME; settings: 0.25 µM

Sequence of Voltage-gated inwardly rectifying potassium channel KCNH2 (Q12809 whole entry): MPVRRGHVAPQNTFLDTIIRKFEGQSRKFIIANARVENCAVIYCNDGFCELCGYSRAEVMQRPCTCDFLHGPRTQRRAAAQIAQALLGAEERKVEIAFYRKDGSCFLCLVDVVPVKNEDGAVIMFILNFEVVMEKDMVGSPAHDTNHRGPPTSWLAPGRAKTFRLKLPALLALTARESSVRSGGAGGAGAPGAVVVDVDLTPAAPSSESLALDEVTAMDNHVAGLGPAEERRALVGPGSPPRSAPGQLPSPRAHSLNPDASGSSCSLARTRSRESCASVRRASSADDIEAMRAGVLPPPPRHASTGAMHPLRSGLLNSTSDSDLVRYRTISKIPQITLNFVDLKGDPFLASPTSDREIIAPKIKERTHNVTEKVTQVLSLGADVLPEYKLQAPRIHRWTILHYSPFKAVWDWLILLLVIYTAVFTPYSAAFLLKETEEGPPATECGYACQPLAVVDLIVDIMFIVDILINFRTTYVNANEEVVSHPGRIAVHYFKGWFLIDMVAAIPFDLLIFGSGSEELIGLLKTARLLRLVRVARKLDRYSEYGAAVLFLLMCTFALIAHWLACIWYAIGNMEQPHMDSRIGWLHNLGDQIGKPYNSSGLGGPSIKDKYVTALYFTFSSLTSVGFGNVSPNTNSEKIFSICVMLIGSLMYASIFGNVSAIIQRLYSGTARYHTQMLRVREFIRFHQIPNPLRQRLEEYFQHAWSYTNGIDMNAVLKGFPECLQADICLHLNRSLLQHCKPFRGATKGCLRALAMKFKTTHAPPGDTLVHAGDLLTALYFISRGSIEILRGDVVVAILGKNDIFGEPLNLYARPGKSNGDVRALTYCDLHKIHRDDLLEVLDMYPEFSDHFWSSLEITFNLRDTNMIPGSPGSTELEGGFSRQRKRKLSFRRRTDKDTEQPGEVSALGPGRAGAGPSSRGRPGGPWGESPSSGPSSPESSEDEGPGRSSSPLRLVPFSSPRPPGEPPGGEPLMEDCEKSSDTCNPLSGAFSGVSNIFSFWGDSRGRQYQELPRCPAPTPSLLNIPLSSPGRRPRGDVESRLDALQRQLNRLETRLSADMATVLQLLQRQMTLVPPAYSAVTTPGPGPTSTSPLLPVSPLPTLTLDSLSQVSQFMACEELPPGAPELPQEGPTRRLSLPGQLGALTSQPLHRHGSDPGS
T2 sequence (P11712 whole entry): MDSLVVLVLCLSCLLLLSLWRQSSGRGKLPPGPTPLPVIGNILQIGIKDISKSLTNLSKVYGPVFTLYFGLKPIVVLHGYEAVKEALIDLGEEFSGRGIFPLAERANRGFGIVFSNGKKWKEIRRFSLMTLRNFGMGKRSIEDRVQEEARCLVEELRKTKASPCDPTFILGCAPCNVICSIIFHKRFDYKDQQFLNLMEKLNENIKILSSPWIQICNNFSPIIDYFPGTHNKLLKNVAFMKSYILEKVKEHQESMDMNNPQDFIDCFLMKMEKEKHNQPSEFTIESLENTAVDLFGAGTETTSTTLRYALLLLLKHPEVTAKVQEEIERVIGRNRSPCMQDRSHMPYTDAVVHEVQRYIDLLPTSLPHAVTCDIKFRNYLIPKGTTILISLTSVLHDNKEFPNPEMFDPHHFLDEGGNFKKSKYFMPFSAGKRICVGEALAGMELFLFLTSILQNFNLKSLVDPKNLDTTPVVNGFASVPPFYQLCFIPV
T1 sequence (P11712 whole entry): as above
Sequence of Cytochrome P450 2C19 (P33261 whole entry): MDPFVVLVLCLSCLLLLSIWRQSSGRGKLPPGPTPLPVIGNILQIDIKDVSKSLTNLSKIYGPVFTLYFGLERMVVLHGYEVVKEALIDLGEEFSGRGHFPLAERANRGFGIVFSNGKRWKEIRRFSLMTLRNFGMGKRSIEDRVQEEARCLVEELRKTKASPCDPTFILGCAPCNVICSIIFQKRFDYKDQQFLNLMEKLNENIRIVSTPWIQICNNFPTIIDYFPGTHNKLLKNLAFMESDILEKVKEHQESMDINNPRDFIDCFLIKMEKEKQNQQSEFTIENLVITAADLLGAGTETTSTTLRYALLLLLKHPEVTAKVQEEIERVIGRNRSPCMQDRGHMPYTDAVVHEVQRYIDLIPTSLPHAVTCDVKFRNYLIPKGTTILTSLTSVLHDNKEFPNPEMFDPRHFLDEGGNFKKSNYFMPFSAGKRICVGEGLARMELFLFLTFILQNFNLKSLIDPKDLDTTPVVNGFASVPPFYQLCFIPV
Sequence of Cytochrome P450 2D6 (P10635 whole entry): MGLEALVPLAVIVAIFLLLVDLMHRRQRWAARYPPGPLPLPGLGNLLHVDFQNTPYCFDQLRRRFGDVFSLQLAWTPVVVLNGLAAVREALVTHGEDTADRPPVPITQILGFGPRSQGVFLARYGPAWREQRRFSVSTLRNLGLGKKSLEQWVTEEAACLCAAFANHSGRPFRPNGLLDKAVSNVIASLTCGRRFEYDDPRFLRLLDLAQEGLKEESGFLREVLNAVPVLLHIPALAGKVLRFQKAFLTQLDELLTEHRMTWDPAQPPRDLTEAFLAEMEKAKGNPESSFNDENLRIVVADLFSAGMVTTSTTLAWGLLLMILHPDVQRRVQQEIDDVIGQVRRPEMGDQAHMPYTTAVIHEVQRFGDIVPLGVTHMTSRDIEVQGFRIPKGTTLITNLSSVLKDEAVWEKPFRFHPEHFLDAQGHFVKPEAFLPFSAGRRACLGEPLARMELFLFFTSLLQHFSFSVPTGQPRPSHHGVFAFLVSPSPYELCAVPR
Sequence of Cytochrome P450 3A4 (P08684 whole entry): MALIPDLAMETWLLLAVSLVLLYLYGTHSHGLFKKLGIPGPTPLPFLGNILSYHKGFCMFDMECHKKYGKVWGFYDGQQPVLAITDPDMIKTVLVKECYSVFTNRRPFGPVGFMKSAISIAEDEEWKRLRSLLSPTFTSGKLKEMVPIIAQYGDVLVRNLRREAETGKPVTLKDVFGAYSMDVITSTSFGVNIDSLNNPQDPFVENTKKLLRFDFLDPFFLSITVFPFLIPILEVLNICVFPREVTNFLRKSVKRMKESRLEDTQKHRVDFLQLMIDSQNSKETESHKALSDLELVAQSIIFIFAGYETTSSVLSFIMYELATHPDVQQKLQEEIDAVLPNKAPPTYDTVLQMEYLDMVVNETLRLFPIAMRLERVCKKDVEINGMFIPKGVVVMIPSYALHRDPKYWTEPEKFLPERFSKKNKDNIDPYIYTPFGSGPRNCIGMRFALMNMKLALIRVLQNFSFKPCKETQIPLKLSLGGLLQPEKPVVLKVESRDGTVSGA

## O=C(O)Cc1ccccc1Nc1c(Cl)cccc1Cl [DICLOFENAC]
CYP2C9 [1]
  remaining at 1 h, 10 pmol/ml: 112%
CYP2C9 [2]
  remaining at 1 h, 10 pmol/ml: 3.3%
Cytochrome P450 2C9 [3]
  CLint: 5.6 µL/min/pmol
CYP2C9 [4]
  half-life at 10 pmol/ml: 0.205 h

## O=C(O)CSc1nnc(Br)n1-c1ccc(C2CC2)c2ccccc12 [LESINURAD]
[5]
  dose excreted at 24 h: 20%
[6]
  Stability: Stable
Plasma [7]
  Drug metabolism: Metabolite_Notdetected
Cynomolgus monkey [8]
  AUC: 19.2 µM·h
[9]
  AUC(0-inf): 26.7 µM·h
[10]; MDCK-MDR1
  Papp B→A: 1.98 ×10⁻⁶ cm/s
[10]; mdck
  Papp: 1.84 ucm/s and 1.62 ucm/s
Cytochrome P450 3A4
  IC50: 74.4 µM and 32.4 µM and 31 µM
[11]
  Stability: Stable
Cytochrome P450 2C9 [12]
  CLH: 0.04 µL/min/pmol and < 0.02 µL/min/pmol
[13]
  Stability: Stable
[14]
  dose excreted at 24 h: 20%
[15]
  Stability: Stable
CYP2C9 [16]
  remaining at 1 h, 250 pmol/ml: 61.8%
Cytochrome P450 2C9 [17]
  Stability: 74.9%
[18]
  IC50: > 30 µM
[19]
  concentration: 153 µM
Cynomolgus monkey [20]
  AUC: 83.9 µM·h and 37.3 µM·h
[21]
  Drug metabolism: 5.4 µM
Plasma [22]
  Drug metabolism: Metabolite_Notdetected
[23]
  concentration: 2.8 µM
CYP2C9 [24]
  remaining at 1 h, 250 pmol/ml: 110%
Cytochrome P450 2C9 [25]
  Stability: 108.9%
[26]
  concentration: 38 µM
Plasma [27]
  Stability: Stable
CYP2C9 [28]
  half-life at 250 pmol/ml: 1.5 h
Cytochrome P450 2C9 [29]
  t1/2: > 2.42 h
Plasma [30]
  Drug metabolism: Metabolite_Notdetected
Cytochrome P450 2C19
  IC50: 61.7 µM and 10.6 µM and 10.8 µM
[31]; in vivo, 24 h
  concentration: 15.7 µM
[31]; urine
  concentration at 24 h: 16.3 µM
Plasma [32]
  Drug metabolism: Metabolite_Notdetected
[33]
  concentration: 120 µM and 47.8 µM
Plasma [34]
  Stability: Stable
Cytochrome P450 1A2
  IC50: 17.3 µM and 39.3 µM and 21.9 µM
Cytochrome P450 2D6
  IC50: 32.6 µM and 92.1 µM and > 100 µM
[35]
  clearance: 3.3 mL/min/kg
[36]; MDCK-MDR1
  Papp A→B: 1.34 ×10⁻⁶ cm/s
[36]; mdck
  Papp: 1.29 ucm/s and 1.26 ucm/s
Cytochrome P450 2C9 [37]
  IC50: > 100 µM and 78.7 µM and 31.2 µM
Cytochrome P450 2C9 [38]
  Drug metabolism: Metabolite_Detected
